Bioassay records as filed in PubChem BioAssay.
E coli RNAP: blocks E. coli RNA polymerase transcription | P0A8V2 | fluorescence transcription assay | inhibition, %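 (tested at 10 µM)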 | 62,000 compounds, 0.2% hits | AID 559; in the data active = inhibition above about 20%
SF1 activator: activates the human nuclear receptor SF-1 | CHO-K1 Gal4-SF-1 LBD luciferase reporter; % increase over DMSO SF-1-specific signal | activation, % at 10 µM | 65,000 compounds, 1.9% hits | AID 522;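 active = activation above the mean activation of all tested compounds plus 3 SD, cut at about 50% in these data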
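Assay system: CHO-K1 cells co-transfected with Gal4 DBD–human SF-1 LBD, 5xGal4 luciferase reporter; doses: 10 µM only; incubation: 20 h compound exposure at 37 °C after 1 h cell settling; signal: luciferase light emission; evaluation: percent activation versus DMSO; repeats: one test per compound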
JNK3 blocker: inhibitors of human JNK3 kinase; P53779; purified JNK3 kinase activity, HTS; inhibition, % at 8 µM; 60,000 compounds, 0.61% hits; AID 746; in the data active = inhibition above about 17%
RORA act: RORA (human) activation; P35398; CHO-K1 Gal4-RORA LBD luciferase reporter, luminescence; percent increase over mock-subtracted basal signal; activation, % at 10 µM; 65,000 compounds, 1.5% hits;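 active = activation above the mean of all tested compounds plus 3 SD, cut at about 49% in these data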
BAP1 block: inhibitors of human BAP1 deubiquitinase. Q92560. recombinant BAP1, Ub-AMC hydrolysis fluorescence kinetic; stronger effect = lower value. activity remaining (% of control), % at 20 µM. 72,000 compounds, 0.48% hits;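 active = activity remaining at or below 50% of control, provided the compound also passes the data quality filters; inactive = the rest, including low values that fail the filters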
Target sequence (Q92560 whole entry, looked up): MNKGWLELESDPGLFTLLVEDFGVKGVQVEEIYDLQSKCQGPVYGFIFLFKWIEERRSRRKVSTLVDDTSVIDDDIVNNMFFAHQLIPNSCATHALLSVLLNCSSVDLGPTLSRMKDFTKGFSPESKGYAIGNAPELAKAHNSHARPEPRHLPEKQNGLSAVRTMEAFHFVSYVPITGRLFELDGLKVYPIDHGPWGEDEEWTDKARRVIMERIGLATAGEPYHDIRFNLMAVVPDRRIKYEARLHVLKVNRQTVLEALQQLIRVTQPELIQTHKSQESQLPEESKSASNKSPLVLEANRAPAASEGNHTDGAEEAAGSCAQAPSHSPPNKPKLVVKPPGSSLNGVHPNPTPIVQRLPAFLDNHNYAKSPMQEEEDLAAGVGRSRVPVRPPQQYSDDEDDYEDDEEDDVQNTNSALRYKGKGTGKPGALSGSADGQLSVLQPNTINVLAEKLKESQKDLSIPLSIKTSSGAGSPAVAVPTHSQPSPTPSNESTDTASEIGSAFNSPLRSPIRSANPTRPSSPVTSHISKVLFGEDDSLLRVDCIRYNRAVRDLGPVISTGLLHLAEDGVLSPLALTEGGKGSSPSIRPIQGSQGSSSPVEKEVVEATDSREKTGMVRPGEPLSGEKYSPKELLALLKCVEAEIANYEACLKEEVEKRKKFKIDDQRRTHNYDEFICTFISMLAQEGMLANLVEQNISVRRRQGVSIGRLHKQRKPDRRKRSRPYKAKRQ
Numbers stand for hits; - = inactive; . = no result shown. Most compounds without a hit are left out; they make up all but 3.2% or so of the library.

SMILES	E coli RNAP	SF1 activator	JNK3 blocker	RORA act	BAP1 block
CCCNS(=O)(=O)c1ccc(OCC(=O)Nc2ccccc2F)cc1	-	-	-	-	-
CC1(c2ccc3noc(-c4ccc(Cl)cc4)c3c2)OCCO1	-	-	-	-	-
COc1ccc2[nH]c(=O)c(CN(Cc3ccccc3)Cc3nnnn3CC3CCCO3)cc2c1 (stereo not drawn)	-	57.3	-	82.9	-
O=C(CSc1ncnc2ccccc12)N1CCCC1	-	-	-	54.7	-
Cc1nc2cccc(C(=O)NCc3ccccc3)c2o1	-	-	22.8	-	-
COc1cc2cc(CN(Cc3nnnn3Cc3ccccc3)CC3CCCO3)c(=O)[nH]c2cc1OC (stereo not drawn)	-	-	.	-	.
CCCNC(=O)c1cc(-c2ccc(OC)cc2)on1	-	-	.	-	-
Cn1nccc1C(=O)OCC(=O)Nc1nc(-c2ccccc2)cs1	.	49.6	-	-	-
Cc1ccc2cc3cc(C(=O)NCCCN4CCc5ccccc5C4)oc3nc2c1	-	-	-	-	.
CCOc1ccc2nc(NC(=O)CS(=O)(=O)c3ccccc3)sc2c1	-	-	-	-	-
O=c1c2ccccc2nc2sc3ccccc3n12	.	57	-	60	-
CC(C)(C)n1ncc2c(=O)n(CC(=O)NCc3ccccc3Cl)cnc21	-	74.4	-	-	-
Cc1cccc(-n2ncc3c(NC4CCCCC4)ncnc32)c1	-	-	-	-	-
CC1N(C)c2cc(NC(=O)c3ccco3)ccc2C1(C)C (stereo not drawn)	-	71.3	-	-	-
CN(C)C(=O)COn1c(SCC(=O)N(C)C)nc2ccccc2c1=O	-	-	-	-	-
CCOC(=O)N1CCN(C(=O)C2CCN(S(=O)(=O)c3ccc(Br)s3)CC2)CC1	-	-	.	-	-
O=C(Nc1cccc(-c2cnc3ccccc3n2)c1)c1ccco1	-	55	-	61	-
CCCCn1c(SCC(=O)Nc2nnc(C)s2)nc2c1c(=O)n(C)c(=O)n2C	31.3	-	-	-	-
Cn1c(-c2ccc(F)cc2)cnc1SCC(=O)Nc1ccccc1N1CCOCC1	-	70	-	-	.
CCCN(CCC)CCCNC(=O)c1cc2c(=O)n(C)c3ccccc3c2n1C	50	-	-	-	-
Cc1ccc(SCc2c(C#N)c3ccccc3n2C)cc1	-	-	-	-	-
COC(=O)c1sc(NC(=O)c2cc3c(s2)CCCC3)nc1C	-	-	-	-	-
Clc1ccc(-c2cn3c(n2)CCC3)cc1	.	72.5	-	-	-
CCCCOc1ccc(C(=O)OC(C)CN(C)C)cc1 (stereo not drawn)	-	-	-	-	-
CCn1c(C)csc1=NC(=O)c1ccccc1O	-	-	22.7	-	-
SMILES	E coli RNAP	SF1 activator	JNK3 blocker	RORA act	BAP1 block
CC(=O)c1ccc(NS(=O)(=O)Cc2ccccc2)cc1	-	-	-	-	-
Nc1nnc(Cc2c[nH]c3ccccc23)s1	-	-	-	-	-
Cc1nc2cc(C(=O)O)ccc2s1	-	53	-	-	-
Cc1[nH]c(=O)[nH]c1C(=O)CCCCC(=O)OCC(=O)Nc1ccccn1	-	-	43	-	-
CCCCNc1ncnc2c1cnn2-c1ccc(Cl)cc1	-	89.7	-	109.3	-
CCN(CC)CCCNC(=O)c1cc2c(=O)n(C)c3ccccc3c2n1C	-	-	-	-	-
COc1ccc(NC2CC(=O)N(c3ccccc3)C2=O)cc1 (stereo not drawn)	-	56.9	-	-	-
CCCC(=O)Nc1ccc(NC(=O)c2ccccc2OC)cn1	-	-	.	-	-
Clc1ccc(-n2ncc3c(NCc4ccccn4)ncnc32)cc1	-	74.3	-	-	-
Cc1ccccc1COc1ccc2oc(C)c(C(=O)OC(C)C)c2c1	.	.	.	.	-
O=C(OCC#CCSc1nnc(-c2ccc(Br)cc2)o1)c1ccco1	42.8	-	-	-	-
O=C(c1ccco1)N1CCN(c2ncnc3c(-c4ccccc4)nsc23)CC1	.	-	-	62.5	.
CCCCNc1ncnc2c1cnn2-c1ccccc1	-	-	-	63.4	-
O=C(O)C(Cc1ccccc1)n1cccc1 (stereo not drawn)	-	-	-	-	-
CCCCSc1nsc(NC(C)=O)n1	-	-	-	55.6	-
O=C(Cc1ccc(Cl)cc1)c1ccc(O)cc1O	.	.	.	.	-
O=C(COc1ccccc1)Nc1nc2ccccc2[nH]1	-	60	-	55	-
Cc1ccc(N2C(=O)c3ccccc3C2=O)cc1I	.	.	.	.	-
c1ccc(-n2ncc3c(NCc4ccco4)ncnc32)cc1	-	77.4	20.3	90.2	-
Brc1cccc(-c2n[nH]c(-c3ccccc3)n2)c1	-	65.2	-	83.0	-
COc1ccc2c(c1)CCc1c(C(=O)N3CCCCCC3)noc1-2	-	56.9	-	-	-
COc1ccc(OC)c(Nc2nc(N)nc(-c3cc4ccccc4o3)n2)c1	-	-	31.7	-	-
Fc1cccc2sc(N3CCOCC3)nc12	-	-	-	-	-
COc1ccc(C(=O)Nc2nc(C)c(C(=O)N(C)C)s2)cc1OC	-	-	-	-	-
O=C(OCC#CCSc1nnc(-c2ccccc2)o1)c1ccco1	-	-	-	-	-
SMILES	E coli RNAP	SF1 activator	JNK3 blocker	RORA act	BAP1 block
O=C(CN1C(=O)COc2ccccc21)c1ccc(Cl)cc1	-	-	-	-	-
CCCC(=O)Nc1ccc(NC(=O)c2cccc(OC)c2)nc1	-	60.4	-	-	-
Cn1c(CSc2ccccc2)c(C#N)c2ccccc21	-	-	-	61.4	-
CCCCn1cnc2c(cnn2-c2ccc(F)cc2)c1=O	-	-	-	-	-
Fc1cccc2sc(N3CCCCC3)nc12	-	73.2	-	-	-
O=C(c1cc(-c2ccc(Cl)c(Cl)c2)on1)N1CCN(c2ccccc2)CC1	-	-	-	-	-
O=C(NCC1CCCO1)c1ccc2nc(N3CCCCC3)sc2c1 (stereo not drawn)	-	53.9	-	59.4	-
Cc1ccc(-n2ncc3c(NCc4cccnc4)ncnc32)c(C)c1	-	-	-	-	-
O=C(NCc1cccs1)C(Cc1ccccc1)n1cccc1 (stereo not drawn)	22.6	-	-	-	-
Clc1ccc2nc(N3CCCCC3)sc2c1	-	64.8	-	-	-
C=CCOc1ccc(/C=C/C(C)=N\O)cc1	-	-	-	86.4	-
CC1CCC(NC(=O)Cn2c(=O)[nH]c3ccsc3c2=O)CC1 (stereo not drawn)	-	-	.	51.1	.
O=C(O)COc1ccc(C(=O)Cc2ccc3c(c2)OCCCO3)c(O)c1	-	-	-	-	-
